# Results as given in paper PMC8526916 (International Journal for Parasitology: Drugs and Drug …, 2021).
# Tests used:
# BKI-1294 plasma exposure = format: in vivo, sheep; settings: G1
# Outline: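 Rasa Aragonesa ewes (12 months, seronegative), challenged i.v. with Nc-Spain7 tachyzoites. From 48 h pi, test compound was given orally by oro-ruminal probe at 100 mg/kg, 5 doses every other day. Heparinized blood was sampled at set times and plasma analysed by LC-MS/MS. Troughs were taken 48 h after each dose; values are mean ± S.D.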
# [1] = Plasma protein binding by equilibrium dialysis, mouse plasma; format: in vitro ADME; settings: 5 μM
# Outline: (§1)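 Test compound in DMSO was spiked into plasma at 5 μM; an aliquot of spiked plasma served as the 100% recovery standard. Samples were matrix-matched, extracted in 80% acetonitrile with internal standard and quantified by UPLC-MS/MS. Fraction bound = bound/(unbound + bound), corrected for matrix dilution.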
# [2] = Plasma protein binding by equilibrium dialysis, rat plasma; format: in vitro ADME; settings: 5 μM
# Outline: as §1
# [3] = Plasma protein binding by equilibrium dialysis, dog plasma; format: in vitro ADME; settings: 5 μM
# Outline: as §1
# [4] = Plasma protein binding by equilibrium dialysis, human plasma; format: in vitro ADME; settings: 5 μM
# Outline: as §1
# [5] = Safety monitoring of treated pregnant sheep; format: in vivo
# Outline: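 Infected pregnant ewes received test compound orally at 100 mg/kg, 5 doses every other day from 48 h pi; uninfected controls received vehicle. A veterinarian observed animals daily for faecal consistency, blood in faeces and behavioural changes. Rectal temperature was taken daily to day 14 pi, then weekly; >40 °C counted as fever.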
# [6] = tested on: Neospora caninum Nc-Spain7 tachyzoites; assay: Rectal temperatures and fever in N. caninum-infected pregnant sheep; format: in vivo; settings: days 5, 7 and 9 pi
# IFNγ = assay: Peripheral blood cell stimulation assay, IFNγ production; format: in vivo, sheep
# Outline: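 Heparinized jugular blood from dams was sampled before infection, at 3, 5, 7 and 10 days pi, then weekly. Blood was cultured with soluble N. caninum antigen or ConA for 24 h at 37 °C, 5% CO2, and IFNγ measured in supernatants by enzyme immunoassay. Analysis: repeated-measures two-way ANOVA to day 28 pi, one-way ANOVA afterwards; mean ± S.D.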
# [7] = tested on: N. caninum soluble antigens; assay: In-house indirect ELISA, IgG against N. caninum soluble antigens in dams; format: in vivo, sheep
# Outline: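 Dam sera were collected before infection, at 3, 5, 7 and 10 days pi, then weekly. Plates were coated with soluble N. caninum antigen and blocked; sera were diluted 1:100 in 1% BSA in PBS with 0.05% Tween 20. Detection used HRP anti-goat/sheep IgG (1:20000) with ABTS, stopped with 0.3 M oxalic acid, read at OD405 and expressed as RIPC. Analysis: repeated-measures two-way ANOVA to day 28 pi, one-way ANOVA after.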
# NcSAG1 = assay: Commercial TgSAG1 ELISA, anti-NcSAG1 IgG in dams; format: in vivo, sheep; settings: days 21 (P < 0.01) and 42 pi (P < 0.05)
# [8] = tested on: Neospora caninum Nc-Spain7 tachyzoites; assay: Foetal survival in pregnant sheep infected with N. caninum at mid-pregnancy; format: in vivo
# Neospora caninum = assay: qPCR parasite burden in placentomes and foetal brain; format: in vivo; settings: aborted sheep
# Outline: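 DNA was extracted by paramagnetic-particle capture from 50–100 mg of foetal brain (three replicates each) and six placental samples per dam. Samples were screened by nested Nc5-PCR (337 bp product), with 10, 1 and 0.1 tachyzoite-equivalent controls in 100 ng sheep DNA and an uninfected-group negative. PCR-positive samples were quantified by real-time PCR; burdens compared by Mann–Whitney test.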
# [9] = tested on: Toxoplasma gondii oocysts; settings: sheep infected with T. gondii oocysts during pregnancy; ref Sánchez-Sánchez et al., 2019; cited from earlier work
# Nc-Spain7 isolate = settings: in vitro, ref Winzer et al., 2015; cited from earlier work
# [10] = mice; ref Vidadala et al., 2016; cited from earlier work
# [11] = ref Schaefer et al., 2016; cited from earlier work
# [12] = pregnant sheep; ref Sánchez-Sánchez et al., 2019; cited from earlier work
smiles,measurement,setting,value
CCOc1ccc2cc(-c3nn(CC4CCN(C)CC4)c4ncnc(N)c34)ccc2c1 [BKI-1294],trough plasma concentrations,BKI-1294 plasma exposure; 48 h after 1st oral dose of 100 mg/kg,0.7 ± 0.4 µM
same,trough plasma concentrations,BKI-1294 plasma exposure; 48 h after 2nd oral dose of 100 mg/kg,0.7 ± 0.4 µM
same,trough plasma concentrations,BKI-1294 plasma exposure; 48 h after 3rd oral dose of 100 mg/kg,0.9 ± 0.5 µM
same,trough plasma concentrations,BKI-1294 plasma exposure; 48 h after 4th oral dose of 100 mg/kg,1.4 ± 1.1 µM
same,trough plasma concentrations,BKI-1294 plasma exposure; 48 h after 5th oral dose of 100 mg/kg,1.3 ± 0.8 µM
same,plasma protein binding (bound),[1],85%
same,plasma protein binding (bound),[2],85%
same,plasma protein binding (bound),[3],52%
same,plasma protein binding (bound),[4],85%
same,safety of oral administration,"[5]; N. caninum-infected pregnant sheep, oral 100 mg/kg x5",safe
same,"Diarrhoea, bloody stools, and behavioural disorders","[5]; oral 100 mg/kg, 5 doses every other day, pregnant sheep",not observed
same,rectal temperatures versus infected/untreated group,[6],significantly lower increase in rectal temperatures
same,IFNγ levels versus infected/untreated group,"IFNγ; day 7 pi, blood stimulated with N. caninum antigen, P < 0.0001",higher IFNγ levels
same,IFNγ levels relative to infected/untreated group,"IFNγ; days 14, 21 and 28 pi, not significant",approximately 10 fold
same,IgG levels against N. caninum soluble antigens versus infected/untreated group,"[7]; days 14, 21 and 28 pi",lower antibody response
same,IgG levels against N. caninum soluble antigens versus infected/untreated group,[7]; from day 35 pi onwards,no significant differences
same,anti-NcSAG1 IgG levels versus infected/untreated group,NcSAG1,lower anti-NcSAG1 IgG levels
same,median day of foetal death,[8]; G1 infected/treated (G2: 45),44 day pi
same,"foetal mortality (sheep whose foetuses died, 7 out of 8)","[8]; G1 infected/treated, same in G2 untreated",87%
same,foetal survival rate versus infected/untreated group,[8]; log-rank test,no significant differences
same,parasite burden in placentomes versus infected/untreated group,Neospora caninum,No significant differences
same,efficacy against abortion,[9],71%
same,efficacy against vertical transmission,[9],53%
same,IC50,Nc-Spain7 isolate,270 ± 20 nM
same,CNS crossing,[10],30%
same,bioavailability lower than BKI-1553,[10],30 fold
same,plasma clearance,[10],high plasma clearance
same,PPB in mice,[11],85%
same,safety of repeated oral administration,[12],"safe, both locally and systemically"
